# ChEMBL document CHEMBL4706597, “Structure-guided optimization and mechanistic study of a class of quinazolinone-threonine hybrids as antibacterial ThrRS inhibitors” (Eur J Med Chem, 2020)
# Activity calls are given as the source filed them. The rule behind the calls is not given here.
# Key:
# Salmonella enterica [1] = assay: Binding affinity to Salmonella enterica Threonyl-tRNA synthetase assessed as change in melting temperature at 0.5 mM incubated for 10 mins by SYPRO orange dye-based thermal shift assay
# Outline: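 SeThrRS 8 μM in 100 mM HEPES pH 7.5, 150 mM NaCl, 4× SYPRO orange, with 0.5 mM compound or 0.5% DMSO blank; 25 °C for 10 min, then ramped 25 to 95 °C at 1 °C/min, fluorescence read every 30 s. Tm fitted from melt curve; ΔTm = with minus without compound; mean of three independent experiments.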
# Salmonella enterica [2] = assay: Inhibition of Salmonella enterica Threonyl-tRNA synthetase assessed as reduction in aminoacylation activity at 100 uM using L-threonine as substrate incubated for 3 hrs by Kinase-glo luminescence assay relative to control
# Outline: (§1)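 3 h at room temperature, stopped with Kinase-Glo, luminescence read. Inhibition % = (RLU compound − RLU blank)/(RLU no-enzyme − RLU blank) × 100, at 100 μM compound. IC50 run for compounds above 50% inhibition at 100 μM, fitted as 100/(1+([I]/IC50)^B). Mean of three independent assays.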
# Pseudomonas aeruginosa = assay: Antibacterial activity against Pseudomonas aeruginosa ATCC 27853 assessed as reduction in bacterial growth incubated for 18 hrs by CLSI based broth microdilution assay; assay type: functional
# Outline: (§2)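 Broth microdilution per CLSI; compounds in 2-fold dilutions starting from 256 μg/mL. Defined medium: M9 with 0.4% glucose plus 100 μM of all canonical amino acids. MIC read as growth end point.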
# Enterococcus faecalis = assay: Antibacterial activity against Enterococcus faecalis ATCC 29212 assessed as reduction in bacterial growth incubated for 18 hrs by CLSI based broth microdilution assay; assay type: functional; outline: as §2
# Salmonella enterica [3] = assay: Antibacterial activity against Salmonella enterica 87 assessed as reduction in bacterial growth incubated for 18 hrs by CLSI based broth microdilution assay; assay type: functional; outline: as §2
# [4] = Inhibition of Salmonella enterica Threonyl-tRNA synthetase assessed as reduction in aminoacylation activity using L-threonine as substrate incubated for 3 hrs by Kinase-glo luminescence assay; outline: as §1
# Staphylococcus aureus [5] = assay: Antibacterial activity against methicillin-resistant Staphylococcus aureus R3708 assessed as reduction in bacterial growth incubated for 18 hrs by CLSI based broth microdilution assay; assay type: functional
# Outline: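 Broth microdilution under CLSI conditions, with 2-fold compound dilutions starting at 256 μg/mL. Medium was M9 with 0.4% glucose, supplemented with 100 μM of all canonical amino acids.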
# Staphylococcus aureus [6] = assay: Antibacterial activity against Staphylococcus aureus ATCC 29213 assessed as reduction in bacterial growth incubated for 18 hrs by CLSI based broth microdilution assay; assay type: functional; outline: as §2
# Escherichia coli = assay: Antibacterial activity against Escherichia coli ATCC 25922 assessed as reduction in bacterial growth incubated for 18 hrs by CLSI based broth microdilution assay; assay type: functional; outline: as §2
# [7] = Binding affinity to Salmonella enterica Threonyl-tRNA synthetase at 200 uM by isothermal titration calorimetry
# Outline: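 ITC: 20 μM SeThrRS in cell, 200 μM ligand in syringe, both in 20 mM HEPES pH 7.5, 150 mM NaCl. First injection 5 μL, then 24 × 10 μL at 180 s spacing. Ligand-into-buffer isotherm subtracted as baseline; one-site model fit gives Kd, ΔH, ΔS, N.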
# Salmonella enterica [8] = assay: Inhibition of Salmonella enterica Threonyl-tRNA synthetase assessed as reduction in aminoacylation activity at 10 uM using increasing concentration of t-RNAthr as substrate incubated for 3 hrs by Kinase-glo luminescence assay
# Outline: (§3)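 Aminoacylation by SeThrRS followed as ATP consumption (Kinase-Glo luminescence) after 3 h at room temperature. Inhibitor held at 10 μM while one substrate (L-Thr, tRNA^Thr or ATP, per line) was raised stepwise to test competition. Other components as in the standard assay.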
# Salmonella enterica [9] = assay: Inhibition of Salmonella enterica Threonyl-tRNA synthetase assessed as reduction in aminoacylation activity at 10 uM using increasing concentration of ATP as substrate incubated for 3 hrs by Kinase-glo luminescence assay; outline: as §3
# Salmonella enterica [10] = assay: Inhibition of Salmonella enterica Threonyl-tRNA synthetase assessed as reduction in aminoacylation activity at 10 uM using increasing concentration of L-threonine as substrate incubated for 3 hrs by Kinase-glo luminescence assay; outline: as §3
# Salmonella enterica [11] = assay: Potency index, ratio of IC50 of parent compound to IC50 of compound for inhibition of Salmonella enterica Threonyl-tRNA synthetase assessed as reduction in aminoacylation activity using L-threonine as substrate incubated for 3 hrs by Kinase-glo luminescence assay
SMILES,ΔTm (Salmonella enterica [1]),inhibition (Salmonella enterica [2]),MIC (Pseudomonas aeruginosa),MIC (Enterococcus faecalis),MIC (Salmonella enterica [3]),IC50 [4],MIC (Staphylococcus aureus [5]),MIC (Staphylococcus aureus [6]),MIC (Escherichia coli),further results
N[C@@H](CO)C(=O)NC/C=C/Cn1cnc2cc(Cl)c(Cl)cc2c1=O,0.6 °C,2%,–,–,–,–,–,–,–,–
CCO[C@H](C)[C@H](N)C(=O)NC/C=C/Cn1cnc2cc(Cl)c(Cl)cc2c1=O,0.2 °C,4%,–,–,–,–,–,–,–,–
CCN[C@H](C(=O)NC/C=C/Cn1cnc2cc(Cl)c(Cl)cc2c1=O)[C@@H](C)O,22.5 °C,100%,32 µg/mL,32 µg/mL,32 µg/mL,960 nM,32 µg/mL,64 µg/mL,16 µg/mL,–
CN[C@H](C(=O)NC/C=C/Cn1cnc2cc(Cl)c(Cl)cc2c1=O)[C@@H](C)O,28.4 °C,100%,32 µg/mL,32 µg/mL,16 µg/mL,500 nM,32 µg/mL,32 µg/mL,16 µg/mL,Kd [7]: 400 nM; inhibition (Salmonella enterica [8]): Active; inhibition (Salmonella enterica [9]): Active; inhibition (Salmonella enterica [10]): Active; Ratio IC50 (Salmonella enterica [11]): 3
C[C@@H](O)[C@H](NCCF)C(=O)NC/C=C/Cn1cnc2cc(Cl)c(Cl)cc2c1=O,19.1 °C,99%,64 µg/mL,32 µg/mL,32 µg/mL,2500 nM,64 µg/mL,32 µg/mL,32 µg/mL,–
C=CCN[C@H](C(=O)NC/C=C/Cn1cnc2cc(Cl)c(Cl)cc2c1=O)[C@@H](C)O,22.1 °C,100%,–,–,–,1200 nM,–,–,–,–
C[C@@H](O)[C@H](N)C(=O)NS(=O)(=O)c1cccc(-c2ccc3[nH]ncc3c2)c1,–,–,> 256 µg/mL,> 256 µg/mL,> 256 µg/mL,–,> 256 µg/mL,> 256 µg/mL,> 256 µg/mL,–
CC(C)(O)[C@H](N)C(=O)NC/C=C/Cn1cnc2cc(Cl)c(Cl)cc2c1=O,0.9 °C,0%,–,–,–,–,–,–,–,–
C[C@H](O)[C@@H](N)C(=O)NC/C=C/Cn1cnc2cc(Cl)c(Cl)cc2c1=O,0.6 °C,6%,–,–,–,–,–,–,–,–
CN[C@H](CC(C)C)C(=O)N[C@H]1C(=O)N[C@@H](CC(N)=O)C(=O)N[C@H]2C(=O)N[C@H]3C(=O)N[C@H](C(=O)N[C@H](C(=O)O)c4cc(O)cc(O)c4-c4cc3ccc4O)[C@H](O)c3ccc(c(Cl)c3)Oc3cc2cc(c3O[C@@H]2O[C@H](CO)[C@@H](O)[C@H](O)[C@H]2O[C@H]2C[C@](C)(N)[C@H](O)[C@H](C)O2)Oc2ccc(cc2Cl)[C@H]1O [VANCOMYCIN],–,–,–,2 µg/mL,–,–,–,–,–,–
O=C(CC1NCCCC1O)Cn1cnc2cc(Br)c(Cl)cc2c1=O (stereo unspecified) [HALOFUGINONE],-1.5 °C,4%,64 µg/mL,128 µg/mL,64 µg/mL,–,64 µg/mL,64 µg/mL,128 µg/mL,–
CC1(C)S[C@@H]2[C@H](NC(=O)[C@H](N)c3ccccc3)C(=O)N2[C@H]1C(=O)O [AMPICILLIN],–,–,0.5 µg/mL,–,1 µg/mL,–,–,–,1 µg/mL,–
O=C1CC[C@@H](C(=O)NC/C=C/Cn2cnc3cc(Cl)c(Cl)cc3c2=O)N1,-0.4 °C,5%,–,–,–,–,–,–,–,–
CC(C)N[C@H](C(=O)NC/C=C/Cn1cnc2cc(Cl)c(Cl)cc2c1=O)[C@@H](C)O,14.1 °C,63%,–,–,–,49300 nM,–,–,–,–
O=C1CC[C@H](C(=O)NC/C=C/Cn2cnc3cc(Cl)c(Cl)cc3c2=O)N1,-0.2 °C,0%,–,–,–,–,–,–,–,–
C[C@@H](O)[C@H](NCC#N)C(=O)NC/C=C/Cn1cnc2cc(Cl)c(Cl)cc2c1=O,18.8 °C,93%,–,–,–,9600 nM,–,–,–,–
